This note sets out measurements from ChEMBL document CHEMBL1135421, “2-(Anilinomethyl)imidazolines as alpha1 adrenergic receptor agonists: the discovery of alpha1a subtype selective 2'-alkylsulfonyl-substituted analogues” (J Med Chem, 2002).

Test [1] deals with T1, Alpha-1A adrenergic receptor (Homo sapiens) (UniProt P35348).
T1 sequence (whole entry): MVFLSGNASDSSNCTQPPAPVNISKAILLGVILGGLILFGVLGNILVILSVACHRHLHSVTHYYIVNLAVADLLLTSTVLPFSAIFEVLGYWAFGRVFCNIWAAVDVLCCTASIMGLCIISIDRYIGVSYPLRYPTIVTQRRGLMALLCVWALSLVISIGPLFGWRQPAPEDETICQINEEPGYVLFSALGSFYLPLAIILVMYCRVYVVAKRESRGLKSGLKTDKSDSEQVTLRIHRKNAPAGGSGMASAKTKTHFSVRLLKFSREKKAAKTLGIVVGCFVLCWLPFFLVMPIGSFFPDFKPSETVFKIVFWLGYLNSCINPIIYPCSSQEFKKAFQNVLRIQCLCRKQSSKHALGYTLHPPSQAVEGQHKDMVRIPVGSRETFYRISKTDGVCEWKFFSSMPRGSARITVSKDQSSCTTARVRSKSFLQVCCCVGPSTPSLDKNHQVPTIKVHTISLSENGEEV
The experiment in a line: Efficacy as % of the maximal effect observed for nonselective agonist phenylephrine in rat-1 fibroblasts expressing human Alpha-1 adrenergic receptor. The format is functional. In outline: (§1)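 Rat-1 fibroblasts expressing human α1a/α1b/α1d, grown in DMEM with 10% heat-inactivated FBS and 0.6 mg/mL G418, plated 6000 cells/well and cultured 48 h at 37 °C. Loaded 2 h at 37 °C with Calcium Green (4 μM), 0.2% pluronic acid and 2.5 mM probenecid in HEPES buffer pH 7.4. FLIPR read at room temperature: 10 s baseline, then 50 s after compound. 11-point curves as % of 40 μM phenylephrine response, top concentration typically 5 μM.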

Test [2] deals with T2, Alpha-1B adrenergic receptor (Homo sapiens, UniProt P35368).
T2 sequence (P35368 whole entry): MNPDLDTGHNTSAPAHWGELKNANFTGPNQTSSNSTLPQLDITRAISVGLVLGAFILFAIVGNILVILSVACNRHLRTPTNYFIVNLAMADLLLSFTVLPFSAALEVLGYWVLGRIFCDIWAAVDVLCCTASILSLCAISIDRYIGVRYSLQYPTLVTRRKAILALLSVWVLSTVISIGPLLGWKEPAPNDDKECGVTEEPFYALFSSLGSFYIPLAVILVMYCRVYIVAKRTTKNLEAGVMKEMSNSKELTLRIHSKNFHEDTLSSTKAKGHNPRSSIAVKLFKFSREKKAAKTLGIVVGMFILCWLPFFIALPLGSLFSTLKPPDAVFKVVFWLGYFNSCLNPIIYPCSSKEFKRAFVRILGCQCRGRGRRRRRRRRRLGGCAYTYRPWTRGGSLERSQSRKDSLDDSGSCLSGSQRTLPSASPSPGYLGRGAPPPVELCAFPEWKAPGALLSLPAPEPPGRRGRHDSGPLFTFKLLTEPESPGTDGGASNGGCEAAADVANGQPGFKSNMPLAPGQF
The experiment in a line: Agonist potency at Alpha-1B adrenergic receptor expressed in rat-1 fibroblasts. In kind it is functional.

Test [3] has as its target T3, Alpha-1A adrenergic receptor (Homo sapiens, UniProt P35348).
T3 sequence (P35348 whole entry): T1 sequence (whole entry)
Put plainly: Agonist potency at Alpha-1 adrenergic receptor assayed in rat-1 fibroblasts expressing human Alpha-1 adrenergic receptor. In kind it is functional. In outline: as §1

The target in test [4] is T4, Alpha-1D adrenergic receptor (Homo sapiens, UniProt P25100).
T4 sequence (P25100 whole entry): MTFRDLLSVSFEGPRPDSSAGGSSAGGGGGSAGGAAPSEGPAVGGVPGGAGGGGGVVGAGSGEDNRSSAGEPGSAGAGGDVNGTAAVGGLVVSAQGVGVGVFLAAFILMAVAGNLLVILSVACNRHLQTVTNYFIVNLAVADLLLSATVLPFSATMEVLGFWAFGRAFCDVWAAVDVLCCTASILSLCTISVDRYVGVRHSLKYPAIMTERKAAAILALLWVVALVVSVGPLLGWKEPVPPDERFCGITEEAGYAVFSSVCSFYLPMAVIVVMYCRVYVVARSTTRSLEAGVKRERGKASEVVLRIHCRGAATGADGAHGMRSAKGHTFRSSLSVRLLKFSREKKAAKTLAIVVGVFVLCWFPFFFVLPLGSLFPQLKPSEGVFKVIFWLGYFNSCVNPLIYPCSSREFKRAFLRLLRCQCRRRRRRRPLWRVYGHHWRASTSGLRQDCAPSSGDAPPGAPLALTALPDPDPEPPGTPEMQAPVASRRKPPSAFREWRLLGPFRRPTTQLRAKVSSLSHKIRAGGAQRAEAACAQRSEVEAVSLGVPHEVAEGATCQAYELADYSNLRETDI
Put plainly: Agonist potency at Alpha-1D adrenergic receptor assayed in rat-1 fibroblasts expressing human Alpha-1D adrenergic receptor. The format is functional. In outline:
as §1

For test [5], the target named is T5, Alpha-2C adrenergic receptor (Homo sapiens, UniProt P18825).
T5 sequence (P18825 whole entry): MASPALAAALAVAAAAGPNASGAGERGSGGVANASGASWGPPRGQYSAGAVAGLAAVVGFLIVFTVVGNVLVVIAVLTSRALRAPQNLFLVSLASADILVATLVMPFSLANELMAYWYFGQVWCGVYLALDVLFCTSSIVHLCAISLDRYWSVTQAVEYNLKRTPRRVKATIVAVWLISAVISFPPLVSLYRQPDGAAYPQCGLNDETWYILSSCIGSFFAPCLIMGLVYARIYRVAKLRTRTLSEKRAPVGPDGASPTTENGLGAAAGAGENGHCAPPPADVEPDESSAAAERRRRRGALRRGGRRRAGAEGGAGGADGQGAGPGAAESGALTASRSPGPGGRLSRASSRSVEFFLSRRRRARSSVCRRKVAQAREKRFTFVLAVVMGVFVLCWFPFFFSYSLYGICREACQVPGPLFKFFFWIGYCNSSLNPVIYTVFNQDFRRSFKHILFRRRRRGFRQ
The experiment in a line: Agonist potency at Alpha-2C adrenergic receptor assayed in CHO cells expressing human Alpha-2C adrenergic receptor. The format is functional, cell-based.

The target of test [6] is T6, Alpha-2A adrenergic receptor (Homo sapiens) (UniProt P08913).
T6 sequence (whole entry): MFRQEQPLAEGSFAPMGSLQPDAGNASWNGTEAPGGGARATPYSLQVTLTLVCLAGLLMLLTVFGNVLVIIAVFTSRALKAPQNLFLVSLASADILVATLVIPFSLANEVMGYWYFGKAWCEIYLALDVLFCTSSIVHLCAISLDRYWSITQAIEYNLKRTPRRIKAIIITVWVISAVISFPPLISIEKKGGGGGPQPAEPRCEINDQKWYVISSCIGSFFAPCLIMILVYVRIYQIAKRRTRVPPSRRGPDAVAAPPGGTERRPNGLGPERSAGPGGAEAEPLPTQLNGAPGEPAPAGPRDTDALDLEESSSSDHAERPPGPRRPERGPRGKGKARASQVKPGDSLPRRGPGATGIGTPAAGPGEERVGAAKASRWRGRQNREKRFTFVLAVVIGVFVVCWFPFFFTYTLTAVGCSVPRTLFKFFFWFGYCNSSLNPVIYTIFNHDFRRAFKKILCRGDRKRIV
Put plainly: Efficacy as percentage of the maximal effect observed for nonselective agonist UK-14304 in CHO cells expressing human Alpha-2A adrenergic receptor. In kind it is functional, cell-based.

The target of test [7] is T7, Alpha-2A adrenergic receptor (Homo sapiens, UniProt P08913).
T7 sequence (P08913 whole entry): T6 sequence (whole entry)
The experiment in a line: Affinity to human Alpha-2A adrenergic receptor determined by radioligand binding techniques from chinese hamster ovary (CHO) cells. The format is cell-based.

Bounds are passed on as bounds.

Usually EC50 stands for the concentration at which the effect is half-maximal. As a reminder, the Ki is the equilibrium dissociation constant of an inhibitor or competing ligand from its target. For `CSc1cc(F)ccc1NCC1=NCCN1`, the Max in test [1] came out at 93%; in test [6], 47%. Besides, the EC50 is 6.03 nM in test [2], 7.76 nM in test [3], 9.12 nM in test [4] and 100 nM in test [5]. Also, the Ki in test [7] is 58.9 nM.
Take `CSc1ccc(C(F)(F)F)cc1NCC1=NCCN1`: the Max in test [1] was 111%; in test [6], 40%. For the same compound, the EC50 is 6.03 nM in test [2], 10.5 nM in test [3], 43.7 nM in test [4] and 7.94 nM in test [5]. In test [7], the affinity, expressed as Ki, was 200 nM.
Turning to `CSc1ccc(F)cc1NCC1=NCCN1`, the Max in test [1] turned out to be 90%; in test [6], 96%. Also, the EC50 is 1.86 nM in test [2], 2.29 nM in test [3], 21.9 nM in test [4] and 5.62 nM in test [5]. The compound further showed a Ki in test [7] of 18.2 nM.
Regarding `Cc1ccc(S(C)(=O)=O)c(NCC2=NCCN2)c1`, the Max in test [1] was 98%; in test [6], 24%. The 50% effective concentration (EC50) in test [2] is 141 nM; in test [3], 1.95 nM; in test [4], more than 2000 nM; in test [5], 1120 nM. The same compound gave a Ki in test [7] of 3890 nM.
As to `CSc1ccc(C)cc1NCC1=NCCN1`, the values for the Max in test [1] and in test [6] were 101% and 87%, respectively. Moreover, the EC50 in test [2] is 0.417 nM; in test [3], 0.11 nM; in test [4], 0.912 nM; in test [5] it was 8.91 nM. In addition, in test [7], the affinity, expressed as Ki, was 63.1 nM.
With `CS(=O)(=O)c1ccc(Cl)cc1NCC1=NCCN1`, the Max worked out at 91% in test [1] and 42% in test [6]. Further, the EC50 in test [2] is 61.7 nM; in test [3], 2.82 nM; in test [4] it was more than 100000 nM; in test [5], 794 nM. This compound showed a Ki in test [7] of more than 7940 nM.
As for `CCSc1ccccc1NCC1=NCCN1`, the figures for the Max in test [1] and in test [6] were 109% and 67%, respectively. For the same compound, the EC50 in test [2] was 13.8 nM; in test [3], 3.39 nM; in test [4], 51.3 nM; in test [5], 28.2 nM. This compound had a Ki in test [7] of 81.3 nM.
